How the values were obtained:
[1] = Partition coefficient (P); settings: octanol/water
[2] = Bmax value was measured on A-beta-40 fibrils at high salt
In short: (§1)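 Synthetic Aβ40 fibrils (50 µM total Aβ40 stock, 20 µL added to 180 µL probe solution) were incubated with probe at 2–18 µM final in pH 7.4 10 mM phosphate, with 100 or 0 mM NaCl. Stocks for the Re complexes were in methanol, ≤3 vol % final. The mixture was held 1 h at 25 °C, then fibrils were pelleted by centrifugation.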

[3] = Apparent dissociation constant was measured at 110 mM salt
In short: as §1

[4] = max value was measured on A-beta-40 fibrils at low salt
In short: as §1

[5] = Apparent dissociation constant was measured at 10 mM salt
In short: as §1

P [1]: 0.16
Bmax [2]: 2.6
Kd [3]: 1.5 µM
Bmax [4]: 0.6
Kd [5]: 1.1 µM
Structure (SMILES): Nc1c(/N=N/c2ccc(-c3ccc(/N=N/c4cc(S(=O)(=O)O)c5ccccc5c4N)cc3)cc2)cc(S(=O)(=O)O)c2ccccc12 [CONGO RED]
